According to ChEMBL document CHEMBL5303300, “EUbOPEN Chemogenomics Library - Multiplex” (2023):
Several values for one entry are separate records, joined by “and”; a condition that tells them apart may be missing. Equal entries are not always repeated.

Tested on: Fibroblast
Test: Multiplex assay against human fibroblast
Format: toxicity, cell-based
Conditions: number of replicates 2
Summary of the method: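 Hoechst33342, BioTracker Green Microtubule Cytoskeleton Dye, MitoTracker Red and Annexin V Alexa Fluor 680 were added to live cells at seeding, and imaging on a CQ1 microscope at 37°C and 5% CO2 followed compound addition. Gating by CellPathfinder machine learning separated cells into Hoechst high-intensity objects or normal cells, then normal cells into healthy, pyknosed or fragmented nuclei, then pyknosed cells into mitotic or apoptotic. Per cents of healthy-nucleus cells are reported for the tubulin, mitochondrial-mass and membrane-permeability phenotypes.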

[1] = 12 h, 1 µM, compound concentration 1 uM
[2] = 12 h, 10 µM, compound concentration 10 uM
[3] = 24 h, 1 µM, compound concentration 1 uM
[4] = 24 h, 10 µM, compound concentration 10 uM
[5] = 48 h, 1 µM, compound concentration 1 uM
[6] = 48 h, 10 µM, compound concentration 10 uM

C[C@H](N)Cn1ccc2cc(F)c(Cl)cc21.O=C(O)/C=C/C(=O)O
Population Apoptotic (%) [1]: 44% and 40%
Population Fragmented Nuclei (%) [1]: 14%
Population Healthy Nuclei (%) [1]: 74% and 61%
Population Hoechst High Intensity Objects (%) [1]: 0%
Population Membrane Permeable-Phenotype (%) [1]: 5% and 6%
Population Mitochondria Different-Phenotype (%) [1]: 0% and 1%
Population Mitotic Cells (%) [1]: 55% and 60%
Population Normal (%) [1]: 100%
Population Pyknosed Nuclei (%) [1]: 11% and 24%
Population Tubulin-Different-Phenotype (%) [1]: 14% and 11%
Total Cell Count [1]: 252 and 208
Population Apoptotic (%) [2]: 45% and 37%
Population Fragmented Nuclei (%) [2]: 14% and 22%
Population Healthy Nuclei (%) [2]: 69% and 58%
Population Hoechst High Intensity Objects (%) [2]: 0%
Population Membrane Permeable-Phenotype (%) [2]: 11% and 12%
Population Mitochondria Different-Phenotype (%) [2]: 3% and 6%
Population Mitotic Cells (%) [2]: 54% and 62%
Population Normal (%) [2]: 100%
Population Pyknosed Nuclei (%) [2]: 16% and 19%
Population Tubulin-Different-Phenotype (%) [2]: 24% and 26%
Total Cell Count [2]: 189 and 184
Population Apoptotic (%) [3]: 42% and 68%
Population Healthy Nuclei (%) [3]: 25% and 72%
Population Hoechst High Intensity Objects (%) [3]: 1% and 0%
Population Mitochondria Different-Phenotype (%) [3]: 2% and 1%
Population Mitotic Cells (%) [3]: 57% and 31%
Population Normal (%) [3]: 98% and 99%
Population Pyknosed Nuclei (%) [3]: 23% and 11%
Total Cell Count [3]: 149 and 256
Population Apoptotic (%) [4]: 53% and 51%
Population Fragmented Nuclei (%) [4]: 24% and 28%
Population Healthy Nuclei (%) [4]: 63% and 56%
Population Hoechst High Intensity Objects (%) [4]: 0%
Population Membrane Permeable-Phenotype (%) [4]: 4% and 7%
Population Mitochondria Different-Phenotype (%) [4]: 0% and 5%
Population Mitotic Cells (%) [4]: 46% and 48%
Population Normal (%) [4]: 99% and 100%
Population Pyknosed Nuclei (%) [4]: 12% and 14%
Population Tubulin-Different-Phenotype (%) [4]: 23% and 28%
Total Cell Count [4]: 208
Population Apoptotic (%) [5]: 65% and 56%
Population Fragmented Nuclei (%) [5]: 18% and 21%
Population Healthy Nuclei (%) [5]: 67% and 59%
Population Hoechst High Intensity Objects (%) [5]: 0%
Population Membrane Permeable-Phenotype (%) [5]: 4% and 5%
Population Mitochondria Different-Phenotype (%) [5]: 0% and 1%
Population Mitotic Cells (%) [5]: 34% and 43%
Population Normal (%) [5]: 100% and 99%
Population Pyknosed Nuclei (%) [5]: 13% and 18%
Population Tubulin-Different-Phenotype (%) [5]: 7% and 9%
Total Cell Count [5]: 258 and 233
Population Apoptotic (%) [6]: 60% and 65%
Population Fragmented Nuclei (%) [6]: 33% and 30%
Population Healthy Nuclei (%) [6]: 58% and 60%
Population Hoechst High Intensity Objects (%) [6]: 0%
Population Membrane Permeable-Phenotype (%) [6]: 4% and 6%
Population Mitochondria Different-Phenotype (%) [6]: 0% and 1%
Population Mitotic Cells (%) [6]: 40% and 35%
Population Normal (%) [6]: 99%
Population Pyknosed Nuclei (%) [6]: 7% and 9%
Population Tubulin-Different-Phenotype (%) [6]: 22% and 18%
Total Cell Count [6]: 255 and 217

COc1cccc(Cn2cc(C(=O)Nc3ccc(C)c(S(=O)(=O)N4CCOCC4)c3)c(-c3ccc(C)cc3)n2)c1
Population Apoptotic (%) [1]: 48% and 37%
Population Fragmented Nuclei (%) [1]: 7% and 6%
Population Healthy Nuclei (%) [1]: 65% and 67%
Population Hoechst High Intensity Objects (%) [1]: 0% and 1%
Population Membrane Permeable-Phenotype (%) [1]: 13% and 10%
Population Mitochondria Different-Phenotype (%) [1]: 2% and 3%
Population Mitotic Cells (%) [1]: 51% and 62%
Population Normal (%) [1]: 100% and 98%
Population Pyknosed Nuclei (%) [1]: 26% and 27%
Population Tubulin-Different-Phenotype (%) [1]: 44% and 39%
Total Cell Count [1]: 152 and 203
Population Apoptotic (%) [2]: 39% and 45%
Population Fragmented Nuclei (%) [2]: 6% and 7%
Population Healthy Nuclei (%) [2]: 63% and 53%
Population Hoechst High Intensity Objects (%) [2]: 0% and 1%
Population Membrane Permeable-Phenotype (%) [2]: 21% and 28%
Population Mitochondria Different-Phenotype (%) [2]: 2% and 1%
Population Mitotic Cells (%) [2]: 60% and 54%
Population Normal (%) [2]: 100% and 98%
Population Pyknosed Nuclei (%) [2]: 29% and 38%
Population Tubulin-Different-Phenotype (%) [2]: 93% and 85%
Total Cell Count [2]: 191 and 229
Population Apoptotic (%) [3]: 57% and 42%
Population Fragmented Nuclei (%) [3]: 9% and 10%
Population Healthy Nuclei (%) [3]: 64% and 59%
Population Hoechst High Intensity Objects (%) [3]: 0%
Population Membrane Permeable-Phenotype (%) [3]: 13% and 9%
Population Mitochondria Different-Phenotype (%) [3]: 1% and 3%
Population Mitotic Cells (%) [3]: 42% and 57%
Population Normal (%) [3]: 100%
Population Pyknosed Nuclei (%) [3]: 25% and 30%
Population Tubulin-Different-Phenotype (%) [3]: 44% and 38%
Total Cell Count [3]: 162 and 205
Population Apoptotic (%) [4]: 66% and 67%
Population Fragmented Nuclei (%) [4]: 9%
Population Healthy Nuclei (%) [4]: 70% and 57%
Population Hoechst High Intensity Objects (%) [4]: 0% and 1%
Population Membrane Permeable-Phenotype (%) [4]: 14% and 20%
Population Mitochondria Different-Phenotype (%) [4]: 2% and 7%
Population Mitotic Cells (%) [4]: 33% and 32%
Population Normal (%) [4]: 100% and 98%
Population Pyknosed Nuclei (%) [4]: 19% and 32%
Population Tubulin-Different-Phenotype (%) [4]: 90% and 84%
Total Cell Count [4]: 199 and 219
Population Apoptotic (%) [5]: 73% and 64%
Population Fragmented Nuclei (%) [5]: 13% and 11%
Population Healthy Nuclei (%) [5]: 65% and 67%
Population Hoechst High Intensity Objects (%) [5]: 0%
Population Membrane Permeable-Phenotype (%) [5]: 6% and 9%
Population Mitochondria Different-Phenotype (%) [5]: 1% and 2%
Population Mitotic Cells (%) [5]: 26% and 35%
Population Normal (%) [5]: 100% and 99%
Population Pyknosed Nuclei (%) [5]: 21% and 20%
Population Tubulin-Different-Phenotype (%) [5]: 34%
Total Cell Count [5]: 178 and 191
Population Apoptotic (%) [6]: 75%
Population Fragmented Nuclei (%) [6]: 15% and 17%
Population Healthy Nuclei (%) [6]: 69% and 58%
Population Hoechst High Intensity Objects (%) [6]: 0% and 1%
Population Membrane Permeable-Phenotype (%) [6]: 25% and 23%
Population Mitochondria Different-Phenotype (%) [6]: 1% and 5%
Population Mitotic Cells (%) [6]: 25%
Population Normal (%) [6]: 100% and 98%
Population Pyknosed Nuclei (%) [6]: 15% and 23%
Population Tubulin-Different-Phenotype (%) [6]: 89% and 83%
Total Cell Count [6]: 210 and 238
